Source: PubChem
Runt-CBFb FRET: Runt domain-CBFb interaction inhibition; 220,000 tested, 0.46% active; inhibition, % at 20 µM; Cerulean-Runt/Venus-CBFb FRET ratio 530/480, 1 h; Q01196+Q13951;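 active = inhibition over about 50% at 20 µM in the single-dose screen, limit read from the data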;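 note: 0% = DMSO wells and 100% = excess unlabeled CBFb competitor control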
Target sequence (Q01196 whole entry, looked up, the tested form may be a part): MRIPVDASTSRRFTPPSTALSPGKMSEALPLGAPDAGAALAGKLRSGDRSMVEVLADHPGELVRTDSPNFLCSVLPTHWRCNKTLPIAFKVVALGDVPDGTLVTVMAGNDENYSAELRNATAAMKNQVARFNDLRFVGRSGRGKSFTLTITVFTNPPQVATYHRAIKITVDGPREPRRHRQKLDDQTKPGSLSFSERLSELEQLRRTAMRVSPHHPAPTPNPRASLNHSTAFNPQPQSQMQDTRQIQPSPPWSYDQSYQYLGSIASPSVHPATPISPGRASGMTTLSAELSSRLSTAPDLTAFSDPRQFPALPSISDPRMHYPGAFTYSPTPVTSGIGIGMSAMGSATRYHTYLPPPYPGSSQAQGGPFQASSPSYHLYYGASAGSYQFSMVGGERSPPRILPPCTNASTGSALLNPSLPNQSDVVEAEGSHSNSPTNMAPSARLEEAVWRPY
Target sequence (Q13951 whole entry, looked up, the tested form may be a part): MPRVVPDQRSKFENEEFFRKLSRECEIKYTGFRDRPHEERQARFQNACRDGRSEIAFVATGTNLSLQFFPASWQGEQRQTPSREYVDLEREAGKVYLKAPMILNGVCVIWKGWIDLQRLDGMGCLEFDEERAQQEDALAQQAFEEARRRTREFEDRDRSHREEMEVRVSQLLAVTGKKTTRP
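Assay system: Cerulean-tagged RUNX1 Runt domain (FRET donor) fusion protein / Amount: 100 nM each of Venus-CBFb and Cerulean-Runt domain / Medium: Tris buffer pH 7.5 with salts and BSA / Also added: Venus-CBFb 100 nM / Schedule: 1 h complex formation plus 1 h compound treatment, room temperature / Signal: FRET fluorescence / Read-out: loss of energy transfer signal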
Runt-SMMHC FRET: inhibitors of human RUNX1 Runt domain binding to CBFb-SMMHC. Cerulean-Runt/Venus-CBFb-SMMHC FRET ratio 530/480, 1 h. 220,000 tested, 0.74% active. Q01196+Q13951. inhibition, % at 20 µM;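 active = mean inhibition across duplicate retests at 20 µM reaching about 50%, limit read from the data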;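 note: 0% = DMSO wells and 100% = wells with excess untagged CBFb-SMMHC; inhibitors lower the FRET ratio by blocking Runt binding to CBFb-SMMHC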
CaV13 FRET inh: Disruptors of the CACNA1D IQ motif to Ca2+-dependent inactivation inhibitor domain association, primary screening, Förster resonance energy transfer in intact living …. HEK cells, CFP/YFP FRET ICDI-IQ, plate reader, 10 min; percent FRET-ratio fall versus neutral wells. inhibition, % at 12.3 µM. 340,000 tested, 0.098% active;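 active = mean replicate inhibition of at least 30% and at least 1% of replicates passing that level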;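 note: 0% = median of the neutral control wells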
Hck-Nef inh: blocks Nef-activated human Hck kinase | P08631 | Recombinant Hck-YEEI plus Nef, Z-Lyte FRET kinase assay | inhibition, % at 20 µM | 220,000 tested, 0.68% active | AID 463187;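 active = Hck-Nef kinase inhibition above about 50%, limit read from the data; inactive = inhibition below that limit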;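 note: 0% = DMSO with Hck plus Nef and 100% = Hck alone without Nef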
RanGTP-Impb inh: inhibitors of RanGTP-importin-beta interaction, primary screen, biochemical, FRET, CFP-Ran, YFP-importin-beta, homogeneous; cell-free CFP-Ran/YFP-importin-beta FRET ratio; inhibition, % (concentration not given with the values); 300,000 tested, 1.1% active; AID 2216;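 active = more than half of the replicate wells show a fall in the fluorescence ratio signal beyond about 16%, limit read from the data, passing the limit was not always enough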;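 note: 0% = DMSO wells and 100% = Ran loaded with GDP instead of GTP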
* hit, by the source's call. Shown are actives, neighbours in structure and some others; about 1.5% of the full set was active somewhere.

For CC(=O)OC[C@@H]1CN(Cc2ccccc2)C[C@H](n2cnc3c(N(C)C(C)C)ncnc32)O1 the results were CaV13 FRET inh 45*.
CCn1c(=N)c(S(=O)(=O)c2ccc(C)cc2)cc2c(=O)n3ccccc3nc21 was read as CaV13 FRET inh 2, Hck-Nef inh 14 and RanGTP-Impb inh -1.
For Cc1nc(CCNC(=O)Cc2ccc(Cl)cc2)cs1 the results were Runt-CBFb FRET 0, Runt-SMMHC FRET 0, CaV13 FRET inh 39*, Hck-Nef inh 2 and RanGTP-Impb inh -3.
`CCN1C=CC2=C(C#N)C(N)C(C#N)(C#N)C(c3ccccc3C(F)(F)F)C2C1` (centres undefined) gave Runt-CBFb FRET 76*, Runt-SMMHC FRET 83*, Hck-Nef inh 32 and RanGTP-Impb inh 58*.
For COC(=O)c1ccc(-n2nnnc2SCC(=O)Nc2ccccc2F)cc1 the results were CaV13 FRET inh -5 and RanGTP-Impb inh -5.
For CC(C)N1CC=C2C(C#N)=C(N)C(C#N)(C#N)C(c3ccccc3)C2C1 (centres undefined) the results were Runt-CBFb FRET 74*, Runt-SMMHC FRET 63*, CaV13 FRET inh -8, Hck-Nef inh 16 and RanGTP-Impb inh 71*.
CCOC(=O)c1c(NC(=O)CC)sc2c1CCN(Cc1ccccc1)C2 was read as CaV13 FRET inh -3 and RanGTP-Impb inh 89*.
`O=C(CN1CCN(Cc2cccc(F)c2)CC1)Nc1ccccc1F` gave CaV13 FRET inh -5 and RanGTP-Impb inh 3.
`Cc1ccc(/C=C2\Oc3cc(OCC(=O)NN)ccc3C2=O)o1` gave CaV13 FRET inh -22 and RanGTP-Impb inh 54*.
Screening Cc1cccn2c(=O)c3cc(C(=O)NCC4CCCO4)c(=N)n(C4CCCCC4)c3nc12 (centres undefined) returned CaV13 FRET inh 12 and RanGTP-Impb inh active.
For O=c1cc(-c2ccccc2)oc2ccc(O)cc12 the results were Runt-CBFb FRET 0, Runt-SMMHC FRET -1, CaV13 FRET inh -2, Hck-Nef inh 38 and RanGTP-Impb inh -2.
Screening N=c1c(C(=O)NCc2ccc(F)cc2)cc2c(=O)n3ccccc3nc2n1Cc1cccnc1 returned Runt-CBFb FRET 20, Runt-SMMHC FRET 59*, CaV13 FRET inh 15, Hck-Nef inh 11 and RanGTP-Impb inh 181*.
Cc1ccc(-c2nc3cc(C)ccc3o2)cc1 was read as Runt-CBFb FRET 0, Runt-SMMHC FRET -3, Hck-Nef inh 3 and RanGTP-Impb inh 2.
`CC(=O)NC(Cc1ccccc1F)C(=O)NC1CCN(C(=O)Nc2ccc(C)cc2)CC1` (centres undefined) gave CaV13 FRET inh -5 and RanGTP-Impb inh 1.
O=C(O)c1cccc(S(=O)(=O)Nc2ccc(Oc3ccccc3)cc2)c1 was read as CaV13 FRET inh -6.
For COc1cc(OC)c(C2CC(=O)N3CN(c4ccc(C)cc4)CSC3=C2C#N)cc1OC (centres undefined) the results were Runt-CBFb FRET 101*, Runt-SMMHC FRET 101*, CaV13 FRET inh -5, Hck-Nef inh 2 and RanGTP-Impb inh -93.
`COc1cccc(C=Nc2ccccc2C(=O)Nc2nccs2)c1OC` gave Runt-CBFb FRET 24, Runt-SMMHC FRET 52*, Hck-Nef inh 6 and RanGTP-Impb inh 10.
Screening CCOC(=O)c1cc(C#N)c(SCc2cccc3ccccc23)nc1C returned Runt-CBFb FRET 1, Runt-SMMHC FRET 1, Hck-Nef inh 1 and RanGTP-Impb inh 4.
Cc1ccc(NC(=O)Nc2ccnc(-c3cccnc3)n2)cc1 was read as Runt-CBFb FRET 2, Runt-SMMHC FRET -4, CaV13 FRET inh 43*, Hck-Nef inh 24 and RanGTP-Impb inh 0.
`COc1cc(OC)c2c(c1)O/C(=C\c1ccccc1)C2=O` gave CaV13 FRET inh -5 and RanGTP-Impb inh -3.
CCCCCCNC(=O)c1c(N)n(/N=C/c2ccco2)c2nc3ccccc3nc12 was read as Hck-Nef inh 22.
O=C1CCc2cc(S(=O)(=O)NC(Cc3ccccc3)C(=O)NCCC3=CCCCC3)ccc2N1 (centres undefined) was read as Runt-CBFb FRET 0, Runt-SMMHC FRET 4, CaV13 FRET inh 66*, Hck-Nef inh 1 and RanGTP-Impb inh 0.
Screening COc1cc2c(cc1OC)C1(CCCC1)C(N)=C2C#N returned Runt-CBFb FRET -4, Runt-SMMHC FRET -20, CaV13 FRET inh 0 and Hck-Nef inh 56*.
`Nc1c(C(=O)NC2CCCCC2)c2nc3ccccc3nc2n1/N=C/c1ccco1` gave Runt-CBFb FRET 17 and Runt-SMMHC FRET 52*.
For CCOC(=O)c1[nH]c2c(c1-c1ccccc1)C(=O)CC(c1ccc(OCC)cc1)C2 (centres undefined) the results were Runt-CBFb FRET 0, Runt-SMMHC FRET 2, CaV13 FRET inh -2, Hck-Nef inh -1 and RanGTP-Impb inh -2.
For Cn1c(C(=O)N2CCOCC2)cc2c(=O)n3ccccc3nc21 the results were CaV13 FRET inh -5 and RanGTP-Impb inh 4.
Screening CCOc1ccc(/C=C(\C(=O)O)c2ccc(S(=O)(=O)N3CCOCC3)s2)cc1OC returned Runt-CBFb FRET 15, Runt-SMMHC FRET 69*, CaV13 FRET inh -3, Hck-Nef inh -8 and RanGTP-Impb inh 104*.
Screening COc1cc(C2NC(=O)NC(C)=C2C(=O)OCc2ccc(C)cc2)cc(OC)c1O (centres undefined) returned Runt-CBFb FRET -3, Runt-SMMHC FRET 2, CaV13 FRET inh -3, Hck-Nef inh 0 and RanGTP-Impb inh 66*.
For O=C(Nc1cccs1)NC1CCCC1 the results were Runt-CBFb FRET 0, Runt-SMMHC FRET -19, Hck-Nef inh 2 and RanGTP-Impb inh 2.
`COCCN(CCOC)Cc1c(O)ccc2c1O/C(=C\c1ccc(C)o1)C2=O` gave CaV13 FRET inh -30 and RanGTP-Impb inh -63.
For Cc1nnc(NC(=O)CSc2nnc(CNC(=O)C34CC5CC(CC(C5)C3)C4)n2C2CCCCC2)s1 the results were Runt-CBFb FRET -7, Runt-SMMHC FRET 3, CaV13 FRET inh -4, Hck-Nef inh 0 and RanGTP-Impb inh inconclusive.
Screening CC1CCCN(CC(=O)Nc2cc(S(=O)(=O)N3CCOCC3)ccc2N2CCCC2)C1 (centres undefined) returned CaV13 FRET inh -6.
For CNc1nc(-c2ccccc2)[n+](-c2ccc(C)cc2)s1 the results were Runt-CBFb FRET 10, Runt-SMMHC FRET 56*, CaV13 FRET inh -8, Hck-Nef inh -3 and RanGTP-Impb inh -1.
For CCOc1ccc(C2=C/C(=C/c3cccnc3)C(=O)O2)cc1 the results were Runt-CBFb FRET 12, Runt-SMMHC FRET 78, CaV13 FRET inh -8, Hck-Nef inh -3 and RanGTP-Impb inh 29*.
`CC(C)(C)OC(=O)N1CCC(c2c(C(=O)N3CCN(C(=O)c4ccco4)CC3)cnn2-c2ccc(F)cc2F)CC1` gave CaV13 FRET inh -3 and RanGTP-Impb inh 2.
